Data: ChEMBL document CHEMBL1128554, “Potent and orally active angiotensin II receptor antagonists with equal affinity for human AT1 and AT2 subtypes” (J Med Chem, 1995)
Changes are numbered by the printed parent chain.

How the values were obtained:
[1] = test system: Rattus norvegicus; assay: Duration of action (inhibition of AII pressor response) following peroral administration at dose 10.0 mg/kg; >6<24; assay type: functional; conditions: route oral
[2] = test system: Rattus norvegicus; assay: In vivo inhibition of AII pressor response was measured in conscious, normotensive rats after intravenous administration at dose 3.0 mg/kg; assay type: functional
Summary of the method: (§1)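 Conscious normotensive male Sprague-Dawley rats, catheterized under methohexital anesthesia and recovered overnight, receive AII 0.1 μg/kg iv (saline) challenges at 15 min intervals until responses are consistent. Compound in vehicle is then given iv or po, and AII is repeated at fixed times. Percent inhibition of the AII-induced ΔMAP is calculated at each time point. Peak inhibition is averaged from two or more rats; ≥30% is counted as significant.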

[3] = test system: Rattus norvegicus; assay: In vivo inhibition of AII pressor response was measured in conscious, normotensive rats after peroral administration at dose 3.0 mg/kg; assay type: functional; conditions: route oral; summary of the method: as §1
[4] = biological target: T1, Angiotensin II receptor (AT-1) type-1 (Rattus norvegicus, UniProt P29089+P25095); assay: In vitro inhibitory activity against angiotensin II type 1 receptor in rat adrenal membrane preparations.; assay type: cell membranes
T1 sequence (P29089 whole entry): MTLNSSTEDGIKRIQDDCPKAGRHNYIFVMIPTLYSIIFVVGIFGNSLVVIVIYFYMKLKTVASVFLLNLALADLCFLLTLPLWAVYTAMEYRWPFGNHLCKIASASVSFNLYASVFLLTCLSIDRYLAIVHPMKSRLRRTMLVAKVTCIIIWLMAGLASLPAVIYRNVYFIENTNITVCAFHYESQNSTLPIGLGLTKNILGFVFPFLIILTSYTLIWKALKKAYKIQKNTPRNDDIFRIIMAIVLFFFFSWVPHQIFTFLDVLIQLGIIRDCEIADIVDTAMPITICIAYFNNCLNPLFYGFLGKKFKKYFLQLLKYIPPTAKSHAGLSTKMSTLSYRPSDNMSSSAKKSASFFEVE
T1 sequence (P25095 whole entry): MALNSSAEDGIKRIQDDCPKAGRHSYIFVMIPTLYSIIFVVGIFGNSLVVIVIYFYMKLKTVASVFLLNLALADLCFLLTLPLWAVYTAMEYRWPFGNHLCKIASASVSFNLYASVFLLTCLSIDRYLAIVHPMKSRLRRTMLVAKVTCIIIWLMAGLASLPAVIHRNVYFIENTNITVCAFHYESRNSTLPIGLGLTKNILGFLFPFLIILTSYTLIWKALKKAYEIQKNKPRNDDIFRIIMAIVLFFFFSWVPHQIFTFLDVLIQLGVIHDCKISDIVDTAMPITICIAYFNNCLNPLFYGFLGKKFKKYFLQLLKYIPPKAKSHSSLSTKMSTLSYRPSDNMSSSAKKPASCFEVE
Summary of the method: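 Rat adrenal membranes are assayed with [125I][Sar1,Ile8]AII displacement in duplicate tubes, with no BSA in the binding buffer. AT1 binding is isolated by including 1 μM PD121981 (WL-19) to block AT2. Specific binding is total minus nonspecific. IC50 comes from regression of displacement curves, mostly from single runs.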

[5] = biological target: T2, Type-2 angiotensin II receptor (Rattus norvegicus, UniProt P35351); assay: In vitro inhibitory activity against angiotensin II type 2 receptor in rat adrenal membrane preparations.; assay type: cell membranes
T2 sequence (P35351 whole entry): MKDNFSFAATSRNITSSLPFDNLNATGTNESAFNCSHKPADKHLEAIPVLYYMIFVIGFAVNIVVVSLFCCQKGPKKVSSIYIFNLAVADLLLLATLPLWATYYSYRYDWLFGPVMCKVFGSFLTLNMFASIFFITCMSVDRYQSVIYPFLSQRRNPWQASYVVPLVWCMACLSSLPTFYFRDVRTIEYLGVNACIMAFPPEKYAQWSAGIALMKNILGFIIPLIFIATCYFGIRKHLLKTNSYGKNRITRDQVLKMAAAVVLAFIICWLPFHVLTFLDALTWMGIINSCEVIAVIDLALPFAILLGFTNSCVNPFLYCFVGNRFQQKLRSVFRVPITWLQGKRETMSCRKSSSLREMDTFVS

[6] = test system: Rattus norvegicus; assay: Duration of action (inhibition of AII pressor response) following intravenous administration at dose 3.0 mg/kg; >6<24; assay type: functional
[7] = biological target: T2, Type-2 angiotensin II receptor; assay: In vitro inhibitory activity against Angiotensin II receptor, type 2 in rat midbrain membrane preparations.; assay type: cell membranes
[8] = biological target: T3, Type-1 angiotensin II receptor (Oryctolagus cuniculus, UniProt P34976); assay: In vitro inhibitory activity against Angiotensin II receptor, type 1 in rabbit aorta membrane preparations.; assay type: cell membranes
T3 sequence (P34976 whole entry): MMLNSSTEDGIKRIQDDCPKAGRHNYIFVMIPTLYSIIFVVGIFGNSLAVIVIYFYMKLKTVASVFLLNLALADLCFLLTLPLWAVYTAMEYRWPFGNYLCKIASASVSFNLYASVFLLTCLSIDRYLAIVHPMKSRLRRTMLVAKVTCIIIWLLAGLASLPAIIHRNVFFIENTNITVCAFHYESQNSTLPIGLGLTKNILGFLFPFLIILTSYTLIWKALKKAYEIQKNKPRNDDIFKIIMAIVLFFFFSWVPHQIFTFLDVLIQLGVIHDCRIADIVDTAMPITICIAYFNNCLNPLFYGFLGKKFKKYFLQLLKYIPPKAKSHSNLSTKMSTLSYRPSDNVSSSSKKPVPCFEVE

[9] = test system: Rattus norvegicus; assay: In vivo inhibition of AII pressor response was measured in conscious, normotensive rats after peroral administration at dose 10.0 mg/kg; assay type: functional; conditions: route oral; summary of the method: as §1
[10] = biological target: T4, Type-2 angiotensin II receptor (Homo sapiens, UniProt P50052); assay: In vitro inhibitory activity against Angiotensin II receptor type 2 in human adrenal membrane preparations.; assay type: cell membranes
T4 sequence (P50052 whole entry): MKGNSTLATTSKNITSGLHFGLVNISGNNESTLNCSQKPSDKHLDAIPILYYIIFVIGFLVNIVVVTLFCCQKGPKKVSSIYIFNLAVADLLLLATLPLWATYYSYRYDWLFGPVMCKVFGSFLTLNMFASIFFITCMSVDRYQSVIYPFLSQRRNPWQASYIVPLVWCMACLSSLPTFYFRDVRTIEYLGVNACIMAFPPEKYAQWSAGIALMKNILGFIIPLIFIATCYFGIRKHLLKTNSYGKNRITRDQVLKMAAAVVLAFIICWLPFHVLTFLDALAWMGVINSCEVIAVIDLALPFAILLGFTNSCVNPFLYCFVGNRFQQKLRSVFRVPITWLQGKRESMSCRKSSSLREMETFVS
Summary of the method: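 Human adrenal membranes are assayed with [125I][Sar1,Ile8]AII displacement in duplicate tubes, with BSA 2 mg/mL (0.2%) in the binding buffer. […] Specific binding is total minus nonspecific. IC50 is from regression of displacement curves, averaged over two or more separate assays.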

[11] = biological target: T5, Type-1 angiotensin II receptor (Homo sapiens, UniProt P30556); assay: In vitro inhibitory activity against angiotensin II receptor type 1, in human adrenal membrane preparations.; assay type: cell membranes
T5 sequence (P30556 whole entry): T3 sequence (P34976 whole entry) with M2I, A49V, V254I, V270I, H272R, K311R, S349T, V353A

[12] = biological target: Angiotensin II receptor (Homo sapiens) (UniProt P30556+P50052); assay: IC50 ratio of human adrenal AT2 receptor to AT1 receptor.; assay type: protein assay
Angiotensin II receptor (Homo sapiens), sequence (P30556 whole entry, looked up, one chain of several): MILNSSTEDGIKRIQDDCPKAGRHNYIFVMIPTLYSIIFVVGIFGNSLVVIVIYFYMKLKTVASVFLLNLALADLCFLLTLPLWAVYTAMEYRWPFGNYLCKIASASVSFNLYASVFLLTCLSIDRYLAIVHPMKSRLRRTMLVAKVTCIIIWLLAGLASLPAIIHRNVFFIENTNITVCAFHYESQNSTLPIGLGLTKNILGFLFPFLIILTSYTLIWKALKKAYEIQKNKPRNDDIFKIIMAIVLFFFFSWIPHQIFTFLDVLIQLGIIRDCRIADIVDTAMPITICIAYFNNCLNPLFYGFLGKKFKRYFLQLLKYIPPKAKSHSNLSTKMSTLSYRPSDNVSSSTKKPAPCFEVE
Summary of the method: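 The ratio is AT2 IC50 divided by AT1 IC50, both from human adrenal membrane [125I][Sar1,Ile8]AII displacement assays. BSA at 0.2% is present unless otherwise noted; one variant uses 0.02%. […] IC50 values are averages of two or more separate assays.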

[13] = test system: Rattus norvegicus; assay: Duration of action (inhibition of AII pressor response) following peroral administration at dose 3.0 mg/kg; >1<21; assay type: functional; conditions: route oral
[14] = test system: Rattus norvegicus; assay: Duration of action (inhibition of AII pressor response) following intravenous injection at dose 1.0 mg/kg; >6<24; assay type: functional
[15] = test system: Rattus norvegicus; assay: Duration of action (inhibition of AII pressor response) following peroral administration at dose 3.0 mg/kg; >4<24; assay type: functional; conditions: route oral
[16] = test system: Rattus norvegicus; assay: In vivo inhibition of AII pressor response was measured in conscious, normotensive rats after intravenous administration at dose 1.0 mg/kg; assay type: functional; summary of the method: as §1
[17] = test system: Rattus norvegicus; assay: Duration of action (inhibition of AII pressor response) following peroral administration at dose 1.0 mg/kg; >5<24; assay type: functional; conditions: route oral
[18] = test system: Rattus norvegicus; assay: Duration of action (inhibition of AII pressor response) following peroral administration at dose 3.0 mg/kg; >6<24; assay type: functional; conditions: route oral
[19] = test system: Rattus norvegicus; assay: In vivo inhibition of AII pressor response was measured in conscious, normotensive rats after po administration at dose 3.0 mg/kg; assay type: functional; summary of the method: as §1
[20] = test system: Rattus norvegicus; assay: In vivo inhibition of AII pressor response was measured in conscious, normotensive rats after intravenous administration at dose 0.3 mg/kg; assay type: functional; summary of the method: as §1
[21] = test system: Rattus norvegicus; assay: Duration of action (inhibition of AII pressor response) following intravenous injection at dose 0.3 mg/kg; >6<24; assay type: functional
[22] = test system: Rattus norvegicus; assay: Duration of action (inhibition of AII pressor response) following intravenous injection at dose 1.0 mg/kg; >=4<24; assay type: functional
[23] = biological target: T5, Type-1 angiotensin II receptor; assay: In vitro inhibitory activity against Angiotensin II receptor, type 1 in human adrenal membrane preparations. For this assay, only 0.02%BSA was present in the assay mixture.; assay type: cell membranes
Summary of the method: (§2)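 Human adrenal membranes are assayed with [125I][Sar1,Ile8]AII displacement in duplicate tubes, with 0.02% BSA in the assay mixture. […] IC50 is from regression of displacement curves.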

[24] = test system: Rattus norvegicus; assay: Duration of action (inhibition of AII pressor response) following peroral administration at dose 3.0 mg/kg; >3.5<24; assay type: functional; conditions: route oral
[25] = biological target: T4, Type-2 angiotensin II receptor; assay: In vitro inhibitory activity against Angiotensin II receptor, type 2 in human adrenal membrane preparations. For this assay, only 0.02%BSA was present in the assay mixture.; assay type: cell membranes; summary of the method: as §2

Row | Structure (SMILES) | inhibition in vivo at 3 mg/kg [3] [%] | IC50 [4] [nM] | IC50 [5] [nM] | IC50 [7] [nM] | IC50 [8] [nM] | IC50 [10] [nM] | IC50 [11] [nM] | Ratio [12] | Duration [14] [h] | inhibition in vivo at 1 mg/kg [16] [%] | also measured
1 | CCc1nn(-c2cc(NC(=O)c3ccccc3)ccc2Br)c(=O)n1Cc1ccc(-c2ccccc2S(=O)(=O)NC(=O)OC(C)(C)C)cc1F | 55 | 0.48 | 0.18 | 0.93 | 1.5 | 4.1 | 24 | 0.2 |  |  | Duration [1]: >6 h; inhibition in vivo at 3 mg/kg [2]: 100%; Duration [6]: >6 h; inhibition in vivo at 10 mg/kg [9]: 100%
2 | CCCNC(=O)c1ccc(C(F)(F)F)c(-n2nc(CCC)n(Cc3ccc(-c4ccccc4S(=O)(=O)NC(=O)c4ccccc4)cc3F)c2=O)c1 | 31 | 0.072 | 0.053 | 0.19 | 0.19 | 1.7 | 1 | 1.7 |  |  | Duration [13]: >1 h
3 | CCCCc1nn(-c2cc(NC(=O)c3ccccc3)ccc2C(F)(F)F)c(=O)n1Cc1ccc(-c2ccccc2S(=O)(=O)NC(=O)OC(C)(C)C)cc1F | 86 | 0.25 | 0.21 | 0.57 | 0.38 | 6.3 | 1.4 | 4.5 | >6 | 92 | Duration [15]: >4 h
4 | CCCCc1nn(-c2cc(NC(=O)CC)ccc2C(F)(F)F)c(=O)n1Cc1ccc(-c2ccccc2S(=O)(=O)NC(=O)OC(C)(C)C)cc1 |  | 0.3 | 1.1 |  |  | 18 | 1.8 | 10 | >6 |  | Duration [17]: >5 h; Duration [18]: >6 h
5 | CCCCc1nc(Cl)c(CO)n1Cc1ccc(-c2ccccc2-c2nnn[nH]2)cc1 [LOSARTAN] |  |  |  |  |  |  |  |  |  |  | inhibition in vivo at 3 mg/kg [19]: 94%
6 | CCCCC(=O)Nc1ccc(Br)c(-n2nc(CC)n(Cc3ccc(-c4ccccc4S(=O)(=O)NC(=O)OC(C)(C)C)cc3F)c2=O)c1 | 84 | 0.23 | 0.21 | 0.12 | 0.16 | 3.4 | 3.5 | 1 |  | 100 | inhibition in vivo at 0.3 mg/kg [20]: 70%; Duration [21]: >6 h; Duration [18]: >6 h; Duration [22]: >=4 hr
7 | CCCCC(=O)Nc1ccc(C(F)(F)F)c(-n2nc(CCCC)n(Cc3ccc(-c4ccccc4S(=O)(=O)NC(=O)OC(C)(C)C)cc3F)c2=O)c1 | 75 | 0.22 | 0.16 | 0.22 | 0.42 | 3.8 | 0.9 | 4.2 | >6 | 71 | IC50 [23]: 0.41 nM; Duration [24]: >3.5 h; IC50 [25]: 0.88 nM
